Legend:
[1] = biological target: T1, G-protein coupled receptor 55 (Homo sapiens, UniProt Q9Y2T6); experiment: Agonist activity at HA-epitope-tagged variant of GPR55E with serine enhanced C terminus (unknown origin) expressed in human U2OS cells assessed as increase in GFP-tagged beta arrestin2 recruitment after 75 mins by fluorescence assay; type: cell-based
Target sequence in this assay (Q9Y2T6 whole entry, looked up): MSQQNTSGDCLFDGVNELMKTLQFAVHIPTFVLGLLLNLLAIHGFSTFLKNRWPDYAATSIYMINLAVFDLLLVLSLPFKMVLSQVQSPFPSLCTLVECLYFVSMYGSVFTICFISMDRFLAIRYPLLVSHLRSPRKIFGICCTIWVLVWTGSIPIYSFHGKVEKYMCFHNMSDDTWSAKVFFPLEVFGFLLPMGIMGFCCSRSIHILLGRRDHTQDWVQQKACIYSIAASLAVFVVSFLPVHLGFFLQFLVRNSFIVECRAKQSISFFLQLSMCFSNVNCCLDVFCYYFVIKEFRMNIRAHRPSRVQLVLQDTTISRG

Cannabinoid receptor 1 = Cannabinoid receptor 1 (Homo sapiens, UniProt P21554); experiment: Agonist activity at human brain CB1 receptor expressed in U2OS cells assessed as increase in beta arrestin recruitment after 60 mins by fluorescence assay; type: functional, cell-based
Sequence of Cannabinoid receptor 1 (P21554 whole entry): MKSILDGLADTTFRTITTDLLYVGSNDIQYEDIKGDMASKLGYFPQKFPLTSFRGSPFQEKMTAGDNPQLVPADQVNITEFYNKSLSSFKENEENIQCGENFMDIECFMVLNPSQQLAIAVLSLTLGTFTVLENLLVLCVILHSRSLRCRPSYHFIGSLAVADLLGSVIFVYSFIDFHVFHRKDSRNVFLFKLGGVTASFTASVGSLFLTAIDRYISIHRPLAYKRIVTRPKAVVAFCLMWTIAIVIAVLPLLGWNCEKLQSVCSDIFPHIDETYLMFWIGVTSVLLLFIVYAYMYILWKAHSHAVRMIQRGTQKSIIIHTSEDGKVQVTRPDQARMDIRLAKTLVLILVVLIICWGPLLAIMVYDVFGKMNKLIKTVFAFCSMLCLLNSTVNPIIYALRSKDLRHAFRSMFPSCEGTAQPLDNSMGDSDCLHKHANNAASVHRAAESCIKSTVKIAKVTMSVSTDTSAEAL

Cannabinoid receptor 2 = Cannabinoid receptor 2 (Homo sapiens, UniProt P34972); experiment: Agonist activity at human CB2 receptor expressed in U2OS cells assessed as increase in GFP-tagged beta arrestin recruitment after 75 mins by fluorescence assay; type: functional, cell-based
Sequence of Cannabinoid receptor 2 (P34972 whole entry, the tested form may be a part): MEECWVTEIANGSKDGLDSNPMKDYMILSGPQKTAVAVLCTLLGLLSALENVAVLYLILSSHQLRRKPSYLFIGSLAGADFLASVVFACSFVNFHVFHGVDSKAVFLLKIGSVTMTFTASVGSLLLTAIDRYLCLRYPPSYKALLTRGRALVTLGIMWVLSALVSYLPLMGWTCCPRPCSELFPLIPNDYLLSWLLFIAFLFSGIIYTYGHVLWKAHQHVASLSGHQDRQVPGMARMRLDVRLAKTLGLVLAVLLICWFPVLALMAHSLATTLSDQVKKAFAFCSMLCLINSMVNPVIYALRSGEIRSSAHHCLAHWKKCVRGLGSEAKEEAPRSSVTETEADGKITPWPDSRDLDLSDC

[2] = biological target: T1, G-protein coupled receptor 55; experiment: Agonist activity at beta-galactosidase enzyme fragment-fused GPR55 (unknown origin) expressed in CHOK1 cells assessed as increase in N-terminal deletion beta-galactosidase mutant-tagged beta arrestin recruitment measured for 1 sec by chemiluminescence based pathhunter assay; type: functional, cell-based
In short: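 CHO-K1 cells stably co-expressing the receptor–β-gal fragment fusion and the β-arrestin–deletion-mutant fusion, kept in selection medium, passaged up to 10 times. Ligands tested from 0.5 nM to 30 μM. Chemiluminescent substrate signal read at room temperature for 1 s. Vehicle readings subtracted from ligand readings (RLU), and EC50 obtained from these values. LPI served as positive control. Run in triplicate, repeated at least 3 times.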
Target sequence in this assay (Q9Y2T6 whole entry, looked up, stated change not applied): as the sequence (Q9Y2T6 whole entry, looked up) above

Row | Structure (SMILES) | EC50 [2] [nM] | further results
1 | COc1ccc2cc(C)c3nnc(SCC(=O)Nc4nc(-c5ccc(F)cc5)cs4)n3c2c1 | – | EC50 [1]: 160 nM; EC50 (Cannabinoid receptor 1): > 30000 nM; EC50 (Cannabinoid receptor 2): > 30000 nM
2 | COc1ccccc1/C=C/C(=O)NC(=S)Nc1ccc(S(=O)(=O)NCCO)cc1 | > 30000 | –
3 | CN(c1ccccc1)S(=O)(=O)c1ccc(NC(=S)NC(=O)c2ccc3cc(CO)ccc3c2)cc1 | 4000 | –
4 | O=C(NC(=S)Nc1ccc(S(=O)(=O)N(Cc2ccc(CO)o2)c2ccccc2)cc1)c1ccc2cccnc2c1 | 600 | –
5 | COc1ccccc1/C=C/C(=O)NC(=S)Nc1ccc(S(=O)(=O)N(Cc2ccncc2)c2ccccc2)cc1 | 300 | –
6 | COc1ccccc1/C=C/C(=O)NC(=S)Nc1ccc(S(=O)(=O)NCC(O)CO)cc1 (stereo not given) | > 30000 | –
7 | CN(c1ccccc1)S(=O)(=O)c1ccc(NC(=S)NC(=O)c2ccc3cccnc3c2)cc1 | 1000 | –
8 | COc1ccccc1/C=C/C(=O)NC(=S)Nc1ccc(S(=O)(=O)Nc2ccccc2)cc1 | 600 | –
9 | O=C(NC(=S)Nc1ccc(S(=O)(=O)N(Cc2ccc(CO)o2)c2ccccc2)cc1)c1ccc2cc(CCO)ccc2c1 | 6000 | –
10 | COc1ccccc1/C=C/C(=O)NC(=S)Nc1ccc(S(=O)(=O)N(Cc2ccccc2O)c2ccccc2)cc1 | 2000 | –
11 | O=C(NC(=S)Nc1ccc(S(=O)(=O)N(CCO)c2ccccc2)cc1)c1ccc2cc(CCO)ccc2c1 | 20000 | –
12 | COc1ccccc1/C=C/C(=O)NC(=S)Nc1ccc(S(=O)(=O)N(CCO)c2ccccc2)cc1 | 700 | –
13 | COc1ccccc1/C=C/C(=O)NC(=S)Nc1ccc(S(=O)(=O)N(Cc2cccc(O)c2)c2ccccc2)cc1 | 2000 | –
14 | Cc1cccc(N2CCN(C(=O)c3cc(S(=O)(=O)N(C)C)ccc3N3CCCC3)CC2)c1C | – | EC50 [1]: 260 nM; EC50 (Cannabinoid receptor 1): > 30000 nM; EC50 (Cannabinoid receptor 2): > 30000 nM
15 | COc1ccccc1/C=C/C(=O)NC(=S)Nc1ccc(S(=O)(=O)N(C)c2ccncc2)cc1 | 500 | –
16 | COc1ccccc1/C=C/C(=O)NC(=S)Nc1ccc(S(=O)(=O)N(Cc2ccc(CO)o2)c2ccccc2)cc1 | 100 | –
17 | O=C(NC(=S)Nc1ccc(S(=O)(=O)N(CCO)c2ccccc2)cc1)c1ccc2cccnc2c1 | 200 | –
18 | COc1ccccc1/C=C/C(=O)NC(=S)Nc1ccc(S(=O)(=O)Nc2onc(C)c2C)cc1 | > 30000 | –
19 | O=C(NC(=S)Nc1ccc(S(=O)(=O)N(Cc2ccc(O)cc2)c2ccccc2)cc1)c1ccc2cccnc2c1 | 500 | –
20 | COc1ccccc1/C=C/C(=O)NC(=S)Nc1ccc(S(=O)(=O)N(C)c2ccccc2)cc1 | – | EC50 [1]: 110 nM; EC50 (Cannabinoid receptor 1): > 30000 nM; EC50 (Cannabinoid receptor 2): > 30000 nM
21 | O=C(NC(=S)Nc1ccc(S(=O)(=O)N(Cc2ccncc2)c2ccccc2)cc1)c1ccc2cccnc2c1 | 900 | –
22 | CN(c1ccccc1)S(=O)(=O)c1ccc(NC(=S)NC(=O)c2ccc3cc(CCO)ccc3c2)cc1 | 300 | –
23 | COc1ccccc1/C=C/C(=O)NC(=S)Nc1ccc(S(=O)(=O)N(Cc2ccc(O)cc2)c2ccccc2)cc1 | 500 | –
24 | CN(c1ccccc1)S(=O)(=O)c1ccc(NC(=S)NC(=O)c2cnc3ccccc3c2)cc1 | > 30000 | –

Reference: ChEMBL document CHEMBL4052732, “Design, synthesis and biological evaluation of GPR55 agonists” (Bioorg Med Chem, 2017)
